The source of these data is ChEMBL document CHEMBL1121405, “Antihypertensive indole derivatives of phenoxypropanolamines with beta-adrenergic receptor antagonist and vasodilating activity” (1980).

For experiment [1], the system named is Rattus norvegicus. Briefly: Antihypertensive activity in spontaneously hypertensive rats after peroral administration,. Format: functional. In a few lines:
(§1)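 SHR, 3-day test. After about 20 min prewarming at 37 °C, indirect systolic pressure by tail cuff at 0 (control), 22, 24, 26 and 46 h. Oral dosing at 0 and 22 h, at 100 mg/kg unless footnoted otherwise. Groups of five rats; maximum mean fall from the control reading is rated in bands (<25, 25-34, 35-44, ≥45 mmHg).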

Experiment [2] concerns Rattus norvegicus. Briefly: Vasodilator activity in ganglion blocked rats. Values denote percent change in mean arterial blood pressure 30 minutes after dosing rats at 3 mg/kg intravenously. The experiment is classed as functional. Conditions: route intravenous. In a few lines: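 Male Wistar rats (275-450 g), urethane 800 mg/kg plus chloralose 60 mg/kg ip, then chlorisondamine 2.5 mg/kg ip for ganglion block. Angiotensin II infused iv at 0.25 or 0.35 μg/min to a new steady pressure. Drug given iv over 3 min; femoral mean arterial pressure recorded at 30 min as % change ± SEM.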

Experiment [3] deals with Rattus norvegicus. The experiment is described as follows: The compound was tested for antihypertensive activity in spontaneously hypertensive rats after peroral administration. Activity value is 35-44 mmHg. The experiment is classed as functional. In a few lines: as §1
The target of experiment [4] is T1, Adrenergic receptor beta (Rattus norvegicus) (UniProt P18090+P10608+P26255). The experiment is described as follows: Beta-adrenergic receptor blockade activity in conscious normotensive rats at a dose of 0.5 mg/kg. Format: functional, organism-based. The arrangement: dose 0.5 mg/kg.
The subject of experiment [5] is Rattus norvegicus. The experiment is described as follows: Antihypertensive activity in spontaneously hypertensive rats after peroral administration. Format: functional. Put shortly: as §1
For experiment [6], the species on record is Rattus norvegicus. The experiment is described as follows: Intrinsic sympathomimetic action in reserpinized rats. The experiment is classed as functional. In a few lines:
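Reserpinized rats given 0.3 mg/kg iv. Read-out is increase in heart rate (bpm), mean ± SEM, n = 3-6.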

In experiment [7] the target is T1, Adrenergic receptor beta (Rattus norvegicus). Briefly: The compound was tested for beta-adrenergic receptor blockade activity in conscious normotensive rats at a dose of 2 mg/kg. The arrangement: dose 2 mg/kg. Format: functional, organism-based.
Experiment [8] deals with Rattus norvegicus. Briefly: The compound was tested for antihypertensive activity in spontaneously hypertensive rats after peroral administration, dosed at 30 mg/kg. The experiment is classed as functional. Conditions: route oral. In a few lines: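 Conscious spontaneously hypertensive rats, groups of five per compound. Given orally at 0 and 22 h. Before tail-cuff readings, rats were prewarmed to 37 °C for about 20 min. Indirect systolic pressure was read at 0 (control), 22, 24, 26 and 46 h. Activity was scored from the maximum mean fall from control: under 25 mmHg (±), 25-34 (+), 35-44 (++), 45 mmHg and over (+++).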

Experiment [9] relates to Rattus norvegicus. Briefly: The compound was tested for antihypertensive activity in spontaneously hypertensive rats after peroral administration, Activity value is <25 mmHg. The experiment is classed as functional. Put shortly: as §1

Each structure is given as a SMILES string.

For `Cc1cccc(C)c1OCC(O)CNC(C)(C)Cc1c[nH]c2ccccc12` (configuration not stated), the Actvity with Rattus norvegicus [1] is listed as <25 mmHg. In addition, the “Delta MAP” value in the experiment with Rattus norvegicus [2] is -4%.

For the compound `Cc1cccc(OCC(O)CNC(C)(C)Cc2c[nH]c3ccccc23)c1C` (configuration not stated), the Actvity in the experiment on Rattus norvegicus [3] worked out at 44 mmHg. For the same compound, the “Delta MAP” value in the experiment with Rattus norvegicus [2] is listed as 8%. In experiment [4], this compound registered an inhibition of 79%.

`CC(C)(Cc1c[nH]c2ccccc12)NCC(O)COc1ccccc1N` (configuration not stated) yielded an Actvity in the experiment on Rattus norvegicus [5] of 44 mmHg. The compound further displayed an Activity in the experiment filed under Rattus norvegicus [6] of 105 beats min-1. Further, the “Delta MAP” value with Rattus norvegicus [2] was -11%.

For the compound `Cc1cc(S(C)(=O)=O)ccc1OCC(O)CNC(C)(C)Cc1c[nH]c2ccccc12` (configuration not stated), in the experiment with Rattus norvegicus [5], the Actvity is given as <25 mmHg. Besides, the “Delta MAP” value in the experiment with Rattus norvegicus [2] is given as -8%.

`CC(C)(Cc1c[nH]c2ccccc12)NCC(O)COc1ccccc1C(N)=O` (configuration not stated): the Actvity in the experiment on Rattus norvegicus [5] stood at 44 mmHg. Moreover, in the experiment filed under Rattus norvegicus [6], the Activity is given as 74 beats min-1. In the experiment on Rattus norvegicus [2], the “Delta MAP” value is on record as -25%.

On to `CC(C)(Cc1c[nH]c2ccccc12)NCC(O)COc1ccccc1` (configuration not stated), for which the Actvity with Rattus norvegicus [5] is on record as <25 mmHg. This compound returned an Activity in the experiment filed under Rattus norvegicus [6] of 141 beats min-1. The “Delta MAP” value with Rattus norvegicus [2] is given as -26%.

`CC(C)(Cc1c[nH]c2ccccc12)NCC(O)COc1ccccc1C#N` (configuration not stated) [BUCINDOLOL] registered an Actvity in the experiment on Rattus norvegicus [5] of 45 mmHg. For the same compound, the Activity in the experiment filed under Rattus norvegicus [6] was 77 beats min-1. The “Delta MAP” value with Rattus norvegicus [2] is listed as -26%. In experiment [7], this compound yielded an inhibition of 71%.

For `CC(C)(Cc1c[nH]c2ccccc12)NCC(O)COc1ccccc1[N+](=O)[O-]` (configuration not stated), the Actvity with Rattus norvegicus [5] is <25 mmHg. In addition, the Activity in the experiment listed under Rattus norvegicus [6] is listed as 106 beats min-1. Further, the “Delta MAP” value in the experiment with Rattus norvegicus [2] is recorded as -38%.

In the case of `CSc1ccccc1OCC(O)CNC(C)(C)Cc1c[nH]c2ccccc12` (configuration not stated), the “Delta MAP” value in the experiment on Rattus norvegicus [2] is -29%.

Take `CC(C)(Cc1c[nH]c2ccccc12)NCC(O)COc1ccccc1-c1ccccc1` (configuration not stated): in the experiment with Rattus norvegicus [1], the Actvity is recorded as <25 mmHg. The “Delta MAP” value in the experiment with Rattus norvegicus [2] worked out at 12%.

Consider `Cc1ccc(OCC(O)CNC(C)(C)Cc2c[nH]c3ccccc23)c(C)c1` (configuration not stated), for which, in the experiment on Rattus norvegicus [5], the Actvity was 34 mmHg. Further, the “Delta MAP” value in the experiment on Rattus norvegicus [2] is 13%.

With `CC(C)NCC(O)COc1cccc2[nH]ccc12` (configuration not stated) [PINDOLOL], in the experiment on Rattus norvegicus [8], the Actvity is given as <25 mmHg. In the experiment filed under Rattus norvegicus [6], this compound returned an Activity of 120 beats min-1. Moreover, the “Delta MAP” value in the experiment with Rattus norvegicus [2] was -32%.

`CC(C)(Cc1c[nH]c2ccccc12)NCC(O)COc1ccccc1C1CCCCC1` (configuration not stated): in the experiment with Rattus norvegicus [5], the Actvity is recorded as <25 mmHg. Besides, the “Delta MAP” value in the experiment on Rattus norvegicus [2] is recorded as 18%.

`CC(C)(Cc1c[nH]c2ccccc12)NCC(O)COc1ccccc1C(F)(F)F` (configuration not stated) had an Actvity in the experiment on Rattus norvegicus [5] of 44 mmHg. Also, the Activity in the experiment listed under Rattus norvegicus [6] worked out at 88 beats min-1. For the same compound, the “Delta MAP” value in the experiment with Rattus norvegicus [2] was -34%.

For `Cc1ccccc1OCC(O)CNC(C)(C)Cc1c[nH]c2ccccc12` (configuration not stated), the Actvity in the experiment with Rattus norvegicus [5] is reported as 34 mmHg. The compound further gave an Activity in the experiment filed under Rattus norvegicus [6] of 100 beats min-1. In the experiment with Rattus norvegicus [2], the “Delta MAP” value is given as -18%.

Take `CCC(C)c1ccccc1OCC(O)CNC(C)(C)Cc1c[nH]c2ccccc12` (configuration not stated): the Actvity in the experiment on Rattus norvegicus [1] is <25 mmHg. Further, the Activity in the experiment filed under Rattus norvegicus [6] is -8 beats min-1. Moreover, in the experiment with Rattus norvegicus [2], the “Delta MAP” value amounted to 22%.

For `CC(C)NCC(O)COc1cccc2ccccc12` (configuration not stated) [PROPRANOLOL], the Actvity in the experiment on Rattus norvegicus [5] is listed as <25 mmHg.

In the case of `CC(C)(Cc1c[nH]c2ccccc12)NCC(O)COc1ccccc1F` (configuration not stated), the Actvity in the experiment on Rattus norvegicus [9] was <25 mmHg. For the same compound, the “Delta MAP” value with Rattus norvegicus [2] is listed as -33%. This compound returned an inhibition in [4] of 58%.

In the case of `Cc1cc(Cl)ccc1OCC(O)CNC(C)(C)Cc1c[nH]c2ccccc12` (configuration not stated), the “Delta MAP” value with Rattus norvegicus [2] was determined as 11%.
